# STAT3 inh: IL-6 driven STAT3 reporter inhibitors, primary screen, U3A cells, luciferase, luminescence, MLSCN library; actives 0.89% (n = 190,000); inhibition, % at 5.5 µM; IL-6 STAT3-luciferase reporter; host cell line lacks STAT1;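 active means inhibition above the mean inhibition across all screened compounds plus 3 SD, cut at about 44% in these data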;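 further: 0% = DMSO only wells and 100% = 100 µM nifuroxazide control wells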
# STAT1 activator: STAT1 signaling activators, primary screen, cell-based, HTS, luciferase reporter; NIH 3T3 STAT1-luciferase reporter, IFN-gamma, luminescence; 100% = IFN-gamma alone, no compound; activation (% of control), % at 5.5 µM; AID 932, 2007; actives 2.6% (n = 200,000);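 active means activation above the screen-wide mean activation plus 3 SD, cut at about 130% in these data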;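 further: raw ratio to IFN-gamma control signal so 100% means no change and 0% no light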
# APP 5'UTR act: activators of APP 5'UTR luciferase reporter, primary screen, SH-SY5Y cells; actives 1% (n = 190,000); SH-SY5Y APP 5'UTR luciferase reporter, luminescence; zero percent = DMSO vehicle wells; activation, % at 2 µM;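 active means activation above a set limit, based on mean plus 3 SD of controls, cut at about 140% in these data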
# STAT1 inh: STAT1 signaling inhibitors, primary screen, cell-based, HTS, luciferase reporter. NIH 3T3 STAT1-luciferase reporter, IFN-gamma, luminescence. inhibition, % at 5.5 µM. actives 0.35% (n = 200,000);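 active means inhibition above a set limit, the mean inhibition across all tested compounds plus 3 SD, cut at about 34% in these data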;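 further: 0% = IFN-gamma with DMSO and 100% = IFN-gamma with 300 µM nifuroxazide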
# STAT3 act: IL-6 driven STAT3 reporter potentiators, primary screen, U3A cells, luciferase, luminescence, MLSCN library | IL-6 STAT3-luciferase reporter; 100% = signal with IL-6 EC80 alone | activation (% of control), % at 5.6 µM | actives 0.91% (n = 190,000) | AID 871, 2007;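 active means activation above the screen-wide mean of compound activation plus 3 SD, cut at about 130% in these data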;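 further: 0% = background luminescence of wells with medium and substrate only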
#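 Material: STAT3-luciferase reporter U3A cells. Controls: IL-6-treated wells, 100% activation. Read-out: % activation versus median of IL-6-stimulated wells. Probe or stimulus: IL-6 stimulus at 33 ng/mL final. Timing: compound 1 h, then IL-6 6 h at 37 °C. Signal: reporter luminescence signal.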
# NF-kB expr up: activators of NF-kB expression in neurons, primary screen, cell-based, HTS; fold change at 12.5 µM; human neuronal cells, NF-kB reporter expression; hits give high values; actives 1.6% (n = 190,000); in the data active means fold change above about 3.3
# Active calls of the source: *; . = not tested or not shown. Only some compounds are listed: those with a hit (about 5.1% of all), similar ones and a draw of the others.
SMILES,STAT3 inh,STAT1 activator,APP 5'UTR act,STAT1 inh,STAT3 act,NF-kB expr up
Cc1cc(Nc2cccc(F)c2)n2c(n1)nc1ccccc12,18,103,10,0,92,1.1
COc1cccc(-c2nnn(CC(C)=O)n2)c1,-14,134*,127,-37,114,2.2
O=C(COC(=O)CCSc1ccccc1)Nc1cc(F)ccc1F,-5,102,18,-4,110,1.1
O=C(COc1ccccc1C(=O)c1cnn(-c2ccccc2)c1)Nc1ccccc1,-8,120,31,-22,102,1.4
C=CCOc1c(CNc2cccc(C(=O)O)c2)cccc1OC,-14,145*,56,-49,119,1.9
Cn1c(-c2ccc3c(c2)OCO3)cnc1NCc1ccccc1Cl,20,140*,60,-45,88,2.3
COc1cccc(NC(=O)c2ncc(Cl)c(Cl)c2Cl)c1,11,97,61,3,93,1.4
C=CCN1C(=O)N/C(=C/c2ccc(N3CCOCC3)o2)C1=O,18,78,-89,25,84,0.44
CCOC(=O)c1ccc(NC(=O)c2cc3ccccc3o2)cc1,13,113,24,-13,94,1.8
CCOc1ccc(-c2cn(-c3ccc(OC)cc3)c(SC)n2)cc1,-6,144*,128,-49,103,3.8*
O=C(c1ccc(Cl)s1)N1CCc2ccccc21,-13,144*,121,-56,112,3.3
O=C(NNc1nc2cc3c(cc2s1)OCCO3)c1ccccc1,5,132*,38,-34,104,1.9
Nc1nc(-c2c[nH]c3ccccc23)cs1,1,93,13,7,104,0.42
CC(C)Cc1ccc(/C=C/C(=O)N2CCCCC2)cc1,-5,139*,86,-42,110,4.2*
O=C(c1ccc(F)cc1)n1ccc(-c2cnc(-c3ccccc3)s2)n1,3,136*,92,-39,103,3.6*
CC12CCC(C(=O)N(CC3CO3)C1=O)C2(C)C (stereo unspecified),-6,103,33,-5,108,1.1
COC(=O)/C=C/c1oc2ccccc2c1C,-20,111,3,-13,119,1.3
Cc1ccc(N2Cc3ccccc3C2=S)cc1,23,136*,201*,-39,83,6.8*
CCOC(=O)c1ccccc1N/C=C/C(=O)c1cccs1,0,112,-3,-14,102,1.3
COc1ccc(-c2cc(O)cc(O)c2)cc1,-3,102,103,-2,103,3.8*
COc1cc(/C=N/Nc2ccccn2)ccc1OCC(C)C,-1,148*,91,-55,109,1.5
Cc1nc2ccc(NC(=O)CCS(=O)(=O)c3ccccc3)cc2s1,-12,119,-5,-22,107,1.6
Cc1cc(N2C(=O)C(O)=C(C(=O)c3ccc(C)o3)C2c2cccs2)no1 (stereo unspecified),6,94,-7,6,98,1.1
c1ccc(-c2cnc(-c3cccnc3)o2)cc1,4,135*,37,-38,100,1.6
COc1cccc(/C=C/C(=O)OCC(=O)Nc2ccc(Cl)c(S(=O)(=O)N(C)C)c2)c1OC,2,107,8,-8,103,1.2
SMILES,STAT3 inh,STAT1 activator,APP 5'UTR act,STAT1 inh,STAT3 act,NF-kB expr up
Oc1[nH]c2ccccc2c1N=Nc1ccc(F)cc1,-27,144*,46,-50,119,1.7
O=[N+]([O-])c1cc(Cl)ccc1-c1nc(-c2ccccc2)no1,-6,188*,122,-99,103,13*
CCOC(=O)c1cccc(NC(=O)C2(S(=O)(=O)c3ccc(C)cc3)CC2)c1,-7,100,-7,2,104,1.1
O=C(Oc1ccc(-c2cnc3ccccc3n2)cc1)c1cc([N+](=O)[O-])ccc1Cl,-3,103,71,-3,109,1.7
O=C(O)c1ccccc1CSc1nc2ccccc2o1,-13,140*,29,-44,115,1.8
COC(=O)c1ccccc1NC(=O)Nc1ccc(Br)cn1,12,108,23,-8,92,1.5
O=C(Nc1ccccc1)N1CCSCC1,-3,107,-2,-7,105,1.7
Cc1cccc(-c2c(O)cc(=O)[nH]c2Cl)c1,3,99,11,0,101,5.9*
CCC(=O)Nc1cccc(NC(=O)c2cc3ccccc3o2)c1,8,148*,89,-52,97,2.9
CCC(=O)Nc1cccc(-c2cc3ccccc3oc2=O)c1,4,134*,40,-38,101,0.6
Cc1cccc(C)c1-n1cccc1/C=C1\SC(=S)N(c2cccc(C(=O)O)c2)C1=O,4,98,2,0,101,1.2
O=[N+]([O-])c1ccc(N=Cc2sc3ccccc3c2O)cc1,-11,102,24,-2,112,1.1
COc1c(C)cccc1C(=O)Nc1ccc(N2CCN(S(C)(=O)=O)CC2)cc1,6,145*,35,-49,97,2
COc1cccc(C(=O)Oc2c(CN3CCOCC3)cc(Cl)c3cccnc23)c1,7,102,-38,-2,96,4.6*
COc1ccc2oc(=O)c(C(C)=O)cc2c1,-3,102,7,-2,104,1.2
Cc1cc(C)c2nc(-n3nc(C)cc3N)cc(C)c2c1,-26,143*,91,-45,120,1.8
O=C(NCc1cccs1)c1ccc(Cl)c(S(=O)(=O)N2CCCC2)c1,1,97,0,3,107,1.1
Cc1csc(NC(=O)c2ccc(N3CCCC3=O)cc2)n1,89*,39,47,65*,25,1.4
C=CCn1c(SCC(=O)c2c(N)n(CCC)c(=O)n(C)c2=O)nnc1-c1ccncc1,12,103,28,-6,92,1.2
COc1ccc(-c2cc(-c3ccc(OC)cc3)nc(-c3ccc4c(c3)NC(=O)CO4)c2)cc1,1,93,-8,8,100,1.1
CC(C)CC(C(=O)N1CCOCC1)N1Cc2ccccc2C1=O (stereo unspecified),5,95,-8,5,98,1.1
Cn1nnc2cc(C(=O)Nc3ccc(Cl)cc3)ccc21,15,132*,42,-37,91,1.5
COc1ccc(/C=C2\SC(=O)N(CCNC(=O)C3CCN(S(=O)(=O)c4cccs4)CC3)C2=O)cc1,-13,138*,91,-43,108,1.3
O=c1cc(-c2cccc(F)c2)[nH]c2ccccc12,-43,108,-94,-9,133*,2.7

# High-throughput results: PubChem, several laboratories
